Converted amounts (≈) assume the structure as drawn. “And” between values parts separate entries of the source, which are not always exact repeats. Equal values may be shown once. Read-outs that look alike come from different tables or passages of the source.
What was measured:
[1] = system: T. brucei bloodstream form (BSF) parasites (cell line 90-13, a 427 strain); assay: microbe, parasite or virus in culture; type: cell-based, Trypanosoma brucei; conditions: for % T. brucei BSF growth inhibition (10 μM): 10 μM compound; for % T. brucei BSF growth inhibition (10 μM) / inhibition at 10 µM: BLD = below level of detection; for T. brucei BSF potency (LD50 ± SEM): 3-day growth, n ≥ 3; for inhibition at 10 µM: Trypanosoma brucei, A-427, read-out: % T. brucei BSF growth inhibition (10 μM), 10 μM compound
IMR-90 human cells = assay: Human cell line toxicity testing; type: cell-based
[2] = molecular target: recombinant T. brucei hexokinase 1 (rTbHK1) (Trypanosoma brucei, UniProt Q38C42); assay: biochemical; type: biochemical
[3] = molecular target: T1, human HK 4 (human glucokinase, hGlk) (Homo sapiens, UniProt P35557); assay: Specificity assay against human glucokinase; type: biochemical; conditions: for % hGlk inhibition (10 μM): 10 μM compound, BLD = below level of detection; for inhibition at 10 µM: read-out: % hGlk inhibition (10 μM)
T1 sequence (P35557 1-465): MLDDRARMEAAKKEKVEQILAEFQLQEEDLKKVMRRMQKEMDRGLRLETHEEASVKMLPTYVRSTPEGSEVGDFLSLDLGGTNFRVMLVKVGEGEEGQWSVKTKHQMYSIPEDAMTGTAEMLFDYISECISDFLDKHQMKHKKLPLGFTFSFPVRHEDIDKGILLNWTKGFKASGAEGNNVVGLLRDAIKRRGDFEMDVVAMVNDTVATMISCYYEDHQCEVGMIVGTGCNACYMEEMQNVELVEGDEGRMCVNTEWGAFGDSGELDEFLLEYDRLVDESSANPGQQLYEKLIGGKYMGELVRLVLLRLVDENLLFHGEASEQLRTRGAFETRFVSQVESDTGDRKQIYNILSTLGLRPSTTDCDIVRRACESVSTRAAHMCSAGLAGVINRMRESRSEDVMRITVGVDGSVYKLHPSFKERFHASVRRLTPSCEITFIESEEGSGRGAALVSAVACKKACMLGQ
Outline: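 Uses human hexokinase 4 (glucokinase; GenBank BC001890). Activity is read through a coupled reaction in which glucose-6-phosphate dehydrogenase converts the glucose-6-phosphate formed to 6-phosphogluconate. The coincident NADPH formation is followed at 340 nm.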

[4] = molecular target: T2, Serotonin (5-hydroxytryptamine) 5-HT1A (Homo sapiens, UniProt P08908); assay: PanLabs LeadProfilingScreen radioligand binding; conditions: read-out: percent inhibition
T2 sequence (P08908 1-422): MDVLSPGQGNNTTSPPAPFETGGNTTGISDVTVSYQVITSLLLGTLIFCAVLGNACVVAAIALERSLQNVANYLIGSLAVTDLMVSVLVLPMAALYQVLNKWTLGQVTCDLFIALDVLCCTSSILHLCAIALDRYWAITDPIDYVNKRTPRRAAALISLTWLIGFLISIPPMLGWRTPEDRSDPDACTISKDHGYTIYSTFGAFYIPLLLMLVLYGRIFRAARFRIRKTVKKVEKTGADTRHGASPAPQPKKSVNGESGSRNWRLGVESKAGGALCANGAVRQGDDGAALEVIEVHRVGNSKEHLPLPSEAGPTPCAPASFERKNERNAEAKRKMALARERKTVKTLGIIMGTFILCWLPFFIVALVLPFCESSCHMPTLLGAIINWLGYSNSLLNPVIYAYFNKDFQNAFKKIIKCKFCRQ
Outline: (§1)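 Test compound screened once, at 10 μM, against a panel of mammalian targets; each run in duplicate. Values are percent inhibition at that single concentration; no IC50 determinations were made.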

[5] = molecular target: T3, Leukotriene, cysteinyl CysLT1 (Homo sapiens, UniProt Q9Y271); assay: PanLabs LeadProfilingScreen radioligand binding; conditions: read-out: percent inhibition
T3 sequence (Q9Y271 1-337): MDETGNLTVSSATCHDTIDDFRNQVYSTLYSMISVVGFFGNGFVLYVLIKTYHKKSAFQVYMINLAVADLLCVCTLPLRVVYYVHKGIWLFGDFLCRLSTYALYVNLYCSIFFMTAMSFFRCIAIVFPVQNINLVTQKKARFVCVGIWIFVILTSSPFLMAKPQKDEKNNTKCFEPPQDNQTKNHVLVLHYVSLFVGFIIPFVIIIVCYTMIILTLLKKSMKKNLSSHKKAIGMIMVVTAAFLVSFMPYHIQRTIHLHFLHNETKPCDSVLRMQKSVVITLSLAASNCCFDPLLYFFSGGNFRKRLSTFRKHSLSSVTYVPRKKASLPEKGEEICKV
Outline: as §1

Histamine H2 = Histamine H2 (Homo sapiens, UniProt P25021); assay: PanLabs LeadProfilingScreen radioligand binding; conditions: read-out: percent inhibition
Outline: as §1

Thyroid hormone = assay: PanLabs LeadProfilingScreen radioligand binding; conditions: 10 μM, duplicate, rat
Outline: as §1

[6] = Microsomal stability, human; type: in vitro ADME
[7] = Aqueous solubility, kinetic solubility method; conditions: pH 7.4
Plasma stability, mouse = type: in vitro ADME
Plasma stability, human = type: in vitro ADME
[8] = Microsomal stability, mouse; type: in vitro ADME
Plasma protein binding = type: in vitro ADME; conditions: mouse, mouse species
Adrenergic α1B = molecular target: T4, Adrenergic α1B (Rattus norvegicus, UniProt P15823); assay: PanLabs LeadProfilingScreen radioligand binding; conditions: read-out: percent inhibition
T4 sequence (P15823 1-515): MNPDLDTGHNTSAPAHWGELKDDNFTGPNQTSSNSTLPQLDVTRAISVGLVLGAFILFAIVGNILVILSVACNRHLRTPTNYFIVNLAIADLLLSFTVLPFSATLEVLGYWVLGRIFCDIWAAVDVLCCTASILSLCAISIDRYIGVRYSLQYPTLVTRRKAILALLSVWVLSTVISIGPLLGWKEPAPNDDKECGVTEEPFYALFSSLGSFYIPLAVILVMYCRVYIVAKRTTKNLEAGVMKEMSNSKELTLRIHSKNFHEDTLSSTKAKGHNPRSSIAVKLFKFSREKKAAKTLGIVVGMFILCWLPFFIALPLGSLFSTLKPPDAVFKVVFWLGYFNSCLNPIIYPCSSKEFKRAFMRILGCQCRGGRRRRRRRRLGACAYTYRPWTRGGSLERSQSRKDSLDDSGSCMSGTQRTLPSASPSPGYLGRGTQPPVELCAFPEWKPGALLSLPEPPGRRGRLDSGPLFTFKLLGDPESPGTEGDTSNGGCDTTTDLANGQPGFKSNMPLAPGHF
Outline: as §1

Dopamine D3 = Dopamine D3 (Homo sapiens, UniProt P35462); assay: PanLabs LeadProfilingScreen radioligand binding; conditions: read-out: percent inhibition
Outline: as §1

[9] = molecular target: Dopamine transporter (DAT) (Homo sapiens, UniProt Q01959); assay: PanLabs LeadProfilingScreen radioligand binding; conditions: read-out: percent inhibition
Outline: as §1

Dopamine D1 = Dopamine D1 (Homo sapiens, UniProt P21728); assay: PanLabs LeadProfilingScreen radioligand binding; conditions: read-out: percent inhibition
Outline: as §1

[10] = read-out: IMR90 toxicity (EC50), IMR-90 cells, 44-46 h
[11] = read-out: rTbHK1 potency (IC50 ± SEM), average of n ≥ 3 experiments
[12] = Homo sapiens, IMR-90, read-out: IMR90 toxicity (EC50)

Dopamine D3, sequence (P35462 whole entry): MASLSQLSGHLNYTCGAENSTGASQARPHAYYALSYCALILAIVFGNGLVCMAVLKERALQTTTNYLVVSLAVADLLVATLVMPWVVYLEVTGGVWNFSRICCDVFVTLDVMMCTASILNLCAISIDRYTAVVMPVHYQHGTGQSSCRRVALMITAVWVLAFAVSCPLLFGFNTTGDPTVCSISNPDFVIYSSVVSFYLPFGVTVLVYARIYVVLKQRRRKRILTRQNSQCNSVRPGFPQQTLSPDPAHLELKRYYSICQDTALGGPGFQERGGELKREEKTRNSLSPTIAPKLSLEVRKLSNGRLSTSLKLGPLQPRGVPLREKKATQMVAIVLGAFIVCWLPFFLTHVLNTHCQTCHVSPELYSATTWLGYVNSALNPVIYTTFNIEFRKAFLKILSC
Dopamine D1, sequence (P21728 whole entry): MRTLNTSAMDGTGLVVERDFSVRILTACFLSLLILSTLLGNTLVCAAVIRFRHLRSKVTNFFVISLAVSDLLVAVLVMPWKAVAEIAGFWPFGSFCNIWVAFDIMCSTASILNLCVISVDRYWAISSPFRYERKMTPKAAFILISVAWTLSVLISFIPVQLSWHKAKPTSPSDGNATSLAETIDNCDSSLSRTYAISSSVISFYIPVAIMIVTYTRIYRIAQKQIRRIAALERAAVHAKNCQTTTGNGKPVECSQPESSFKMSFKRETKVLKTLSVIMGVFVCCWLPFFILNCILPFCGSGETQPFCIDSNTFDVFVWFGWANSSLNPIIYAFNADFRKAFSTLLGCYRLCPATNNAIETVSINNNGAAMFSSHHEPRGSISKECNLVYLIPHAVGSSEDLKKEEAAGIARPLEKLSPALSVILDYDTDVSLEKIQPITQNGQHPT
Histamine H2, sequence (P25021 whole entry): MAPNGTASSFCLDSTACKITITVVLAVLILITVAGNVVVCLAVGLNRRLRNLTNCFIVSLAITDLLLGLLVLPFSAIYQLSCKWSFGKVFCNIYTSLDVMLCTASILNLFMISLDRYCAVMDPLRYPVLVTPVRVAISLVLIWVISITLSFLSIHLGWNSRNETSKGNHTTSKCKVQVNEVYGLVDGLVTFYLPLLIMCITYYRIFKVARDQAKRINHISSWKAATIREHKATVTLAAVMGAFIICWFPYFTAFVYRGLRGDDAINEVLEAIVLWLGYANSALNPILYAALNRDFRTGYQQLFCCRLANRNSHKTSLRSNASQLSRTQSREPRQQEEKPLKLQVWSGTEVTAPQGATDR
Dopamine transporter (DAT), sequence (Q01959 whole entry): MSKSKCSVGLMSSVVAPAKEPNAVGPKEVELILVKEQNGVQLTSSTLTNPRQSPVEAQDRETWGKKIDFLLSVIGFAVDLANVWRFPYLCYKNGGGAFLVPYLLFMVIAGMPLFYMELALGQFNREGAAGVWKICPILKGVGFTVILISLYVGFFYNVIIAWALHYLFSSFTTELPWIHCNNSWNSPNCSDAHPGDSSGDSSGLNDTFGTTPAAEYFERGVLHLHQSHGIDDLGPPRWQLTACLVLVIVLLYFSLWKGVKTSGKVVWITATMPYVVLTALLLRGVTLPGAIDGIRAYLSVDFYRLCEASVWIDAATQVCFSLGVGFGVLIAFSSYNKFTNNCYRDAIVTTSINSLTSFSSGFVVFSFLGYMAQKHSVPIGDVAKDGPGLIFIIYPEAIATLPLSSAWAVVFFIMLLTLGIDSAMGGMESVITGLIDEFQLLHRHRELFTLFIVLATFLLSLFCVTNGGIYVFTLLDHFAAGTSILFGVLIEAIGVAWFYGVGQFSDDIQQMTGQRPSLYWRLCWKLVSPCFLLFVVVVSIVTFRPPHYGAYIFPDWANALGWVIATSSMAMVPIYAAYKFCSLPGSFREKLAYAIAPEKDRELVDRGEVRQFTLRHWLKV

Compound | % T. brucei BSF growth inhibition (10 μM) [1] [%] | T. brucei BSF potency (LD50 ± SEM) [1] | EC50 (IMR-90 human cells; [10]) [µM] | IC50 [2, 11] [µM] | % hGlk inhibition (10 μM) [3] [%] | inhibition at 10 µM [1] [%] | EC50 (IMR-90 human cells; [12]) [µM] | IC50 [2] [µM] | inhibition at 10 µM [3] [%] | also measured
CC(C)(C)c1ccc(C(=O)Nc2cc(Cl)c(-c3ccc4c(c3)OCO4)cc2C(=O)O)cc1 [Compound 4z] | 89.8 ± 1.1 | 3.0 ± 0.3 µM | > 25 | 3.9 ± 0.1 | 23.9 ± 2.5 | – | – | – | – | –
CC(C)(C)c1ccc(C(=O)Nc2cc(Cl)c(-c3ccoc3)cc2C(=O)O)cc1 [Compound 4x] | 73.7 ± 3.7 | 4.2 ± 0.4 µM | > 25 | 0.51 ± 0.06 | 3.1 ± 2.8 | – | – | – | – | –
CC(C)(C)c1ccc(C(=O)Nc2cc(Cl)c(-n3cccc3)cc2C(=O)O)cc1 [Compound 4aa] | 73.6 ± 1.0 | 6.9 ± 2.1 µM | > 25 | 3 ± 0.2 | 15.8 ± 3.0 | – | – | – | – | –
CC(C)(C)c1ccc(C(=O)Nc2cc(Cl)c(-c3cccs3)cc2C(=O)O)cc1 [Compound 4u] | – | – | – | – | – | 69.1 ± 5.8 | > 25 | 0.47 ± 0.15 | 12.5 ± 1.3 | –
CC(C)(C)c1ccc(C(=O)Nc2cc(Cl)c(-c3ccc[nH]3)cc2C(=O)O)cc1 [Compound 4bb] | – | – | – | – | – | 57 ± 7.1 | > 25 | 0.5 ± 0.05 | 6.1 ± 0.1 | –
CN(C)c1ccc(-c2cc(C(=O)O)c(NC(=O)c3ccc(C(C)(C)C)cc3)cc2Cl)cc1 [Compound 4l] | 58.0 ± 4.0 | 6.0 ± 0.2 µM | > 25 | > 10 | 27.8 ± 1.7 | – | – | – | – | –
CC(C)(C)c1ccc(C(=O)Nc2cc(Cl)c(-c3cccc(F)c3)cc2C(=O)O)cc1 [Compound 4o] | 93.7 ± 2.6 | 1.8 ± 0.3 µM | > 25 | 4.6 ± 0.32 | 16.1 ± 8.7 | – | – | – | – | –
CC(C)(C)c1ccc(C(=O)Nc2cc(Cl)c(-c3ccncc3)cc2C(=O)O)cc1 [Compound 4s] | 99.7 ± 1.4 | 3.5 ± 0.6 µM | > 25 | > 10 | 15.1 ± 3.2 | – | – | – | – | –
Cc1cc(C(=O)O)c(NC(=O)c2ccc(C(C)(C)C)cc2)cc1Cl [Compound 4c, 2-(4-tert-Butylbenzamido)-4-chloro-5-methylbenzoic acid] | – | – | – | – | – | 97.5 ± 0.6 | > 25 | 2.7 ± 0.18 | 12.5 ± 4.8 | –
Cc1ccc(-c2cc(C(=O)O)c(NC(=O)c3ccc(C(C)(C)C)cc3)cc2Cl)cc1 [Compound 4g] | 81.4 ± 5.6 | 3.2 ± 1.6 µM | > 25 | 2.78 ± 0.03 | 15.7 ± 3.0 | – | – | – | – | –
CC(C)(C)c1ccc(C(=O)Nc2cc(Cl)c(-c3ccco3)cc2C(=O)O)cc1 [Compound 4w] | – | – | – | – | – | 59 ± 8.2 | > 25 | 0.42 ± 0.02 | 10.4 ± 2.1 | –
CC(C)(C)c1ccc(C(=O)Nc2cc(Cl)c(-c3ccccc3)cc2C(=O)O)cc1 [Compound 4f] | – | – | – | – | – | 95 | > 25 | – | 35.2 ± 8.3 | inhibition at 10 µM [4]: 90%; inhibition at 10 µM [5]: 87%; inhibition at 10 µM (Histamine H2): 98%; percent inhibition (Thyroid hormone): 65%; microsomal stability, % parent remaining after 1 h [6]: 46.5%; solubility [7]: 9.6 µM (≈ 3.92 µg/mL); plasma stability, % parent remaining after 3 h (Plasma stability, mouse): 97.4%; plasma stability, % parent remaining after 3 h (Plasma stability, human): 80.8%; % T. brucei BSF growth inhibition (10 μM) ([1]; 10 µM): 95.4 ± 0.8%; microsomal stability, % parent remaining after 1 h [8]: 55.5%; fraction unbound (Plasma protein binding; 1 μM): 0.01; fraction unbound (Plasma protein binding; 10 μM): 0.009; improvement in rTbHK1 potency ([2]; compared to bromide 2): 3.5 fold; inhibition at 10 µM (Adrenergic α1B): 53%; inhibition at 10 µM (Dopamine D3): 86%; inhibition at 10 µM [9]: 88%; Papp (PAMPA permeability; PAMPA permeability (Pe), donor pH 6.2, acceptor pH 7.4): 1.6 ×10⁻⁶ cm/s; Papp (PAMPA permeability; pH 7.4, PAMPA permeability (Pe), donor pH 7.4, acceptor pH 7.4): 49 ×10⁻⁶ cm/s; inhibition at 10 µM (Dopamine D1): 57%
COc1cccc(-c2cc(C(=O)O)c(NC(=O)c3ccc(C(C)(C)C)cc3)cc2Cl)c1 [Compound 4j] | 92.2 ± 2.9 | 1.5 µM and 1.5 ± 0.3 µM | > 25 | 0.88 ± 0.01 | 13.8 ± 1.9 | – | – | – | – | –
CC(C)(C)c1ccc(C(=O)Nc2cc(Cl)c(-c3cccc(Cl)c3)cc2C(=O)O)cc1 [Compound 4q] | – | – | – | – | – | 90.7 ± 1.8 | > 25 | 2.7 ± 0.05 | 30.9 ± 3.5 | –
CC(C)(C)c1ccc(C(=O)Nc2cc(Cl)c(-c3ccc(F)cc3)cc2C(=O)O)cc1 [Compound 4n] | 76.7 ± 10.4 | 3.1 ± 0.7 µM | > 25 | 2.44 ± 0.08 | 15.1 ± 2.6 | – | – | – | – | –
4-methoxybenzamidochlorobenzoic acid [Compound 1] | – | – | > 25 | 9.1 | – | – | – | – | – | activity on whole T. brucei BSF parasites (in words) [1]: no appreciable activity; aqueous solubility (PBS buffer, pH 7.4): > 274.3 μM
